19 molecules from ChEMBL document CHEMBL4033781 (J Med Chem, 2018) can be followed below.

Calls of active or inactive are those of the source. The calls are words filed in the database; no cut-off is given here. Where only a bound is given, the exact number is not on record here.

Series [1] deals with Na+/K+ ATPase alpha-1/beta-1 (Rattus norvegicus, UniProt P06685+P07340). The series is described as follows: Inhibition of recombinant rat Na+/K+-ATPase alpha1/beta1 expressed in baculovirus infected insect Sf9 cell membranes using [gamma-32P]ATP as substrate preincubated for 20 mins followed by substrate addition measured after 30 mins by liquid scintillation counting. An outline of the steps: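 Rat α/β1 isoforms were expressed in baculovirus-infected Sf9 cells (72 h, 27 °C), washed in 10 mM imidazole-HCl pH 7.5 with 1 mM EGTA, and homogenised. Homogenates were assayed in 120 mM NaCl, 30 mM KCl, 3 mM MgCl₂, 0.2 mM EGTA and 30 mM Tris-HCl pH 7.4. Reactions were started with 2 mM γ[³²P]-ATP (final) and run 30 min at 37 °C. Released ³²Pi was extracted as phosphomolybdate into isobutanol and scintillation counted. Activity was taken as the 1 mM ouabain-sensitive fraction. IC50 came from single-site dose–response fits.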

Series [2] has as its target T1, Voltage-gated inwardly rectifying potassium channel KCNH2 (Homo sapiens, UniProt Q12809). The series is described as follows: Displacement of Tracer Red from human ERG expressed in cell membranes up to 60 uM by fluorescence polarization assay. An outline of the steps:
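Competitive fluorescence polarization displacement of a fluorescently tagged hERG ligand used membranes from cells stably expressing hERG. Compounds were tested up to 60 μM.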
On the technique in general: Polarisation of emitted light reports the rotation of a fluorescent probe.

Series [3] deals with Na+/K+ ATPase alpha-2/beta-1 (Rattus norvegicus, UniProt P06686+P07340). The series is described as follows: Inhibition of recombinant rat Na+/K+-ATPase alpha2/beta1 expressed in baculovirus infected insect Sf9 cell membranes using [gamma-32P]ATP as substrate preincubated for 20 mins followed by substrate addition measured after 30 mins by liquid scintillation counting. An outline of the steps:
(§1)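 Rat α/β1 isoforms were expressed in baculovirus-infected Sf9 cells (72 h, 27 °C), washed in 10 mM imidazole-HCl pH 7.5 with 1 mM EGTA, and homogenised. Homogenates were assayed in 120 mM NaCl, 30 mM KCl, 3 mM MgCl₂, 0.2 mM EGTA and 30 mM Tris-HCl pH 7.4. Reactions were started with 2 mM γ[³²P]-ATP (final) and run 30 min at 37 °C. Released ³²Pi was extracted as phosphomolybdate into isobutanol and scintillation counted. IC50 came from single-site dose–response fits.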

The target in series [4] is Na+/K+ ATPase alpha-3/beta-1 (Rattus norvegicus, UniProt P06687+P07340). The series is described as follows: Inhibition of recombinant rat Na+/K+-ATPase alpha3/beta1 expressed in baculovirus infected insect Sf9 cell membranes using [gamma-32P]ATP as substrate preincubated for 20 mins followed by substrate addition measured after 30 mins by liquid scintillation counting. An outline of the steps: as §1

The target in series [5] is Sodium/potassium-transporting ATPase subunit alpha-4 (Rattus norvegicus) (UniProt Q64541). The series is described as follows: Inhibition of Na+/K+-ATPase alpha4 in Long Evans rat cauda epididymis sperm assessed as reduction in sperm progressive motility at 10^-12 to 10^-4 M after 1 hr by SYTO staining based microscopic method.
The target is the same in series [6]. The series is described as follows: Inhibition of Na+/K+-ATPase alpha4 in Long Evans rat cauda epididymis sperm assessed as reduction in sperm straight line velocity at 10^-12 to 10^-4 M after 1 hr by SYTO staining based microscopic method.
The target is the same in series [7]. The series is described as follows: Inhibition of Na+/K+-ATPase alpha4 in Long Evans rat cauda epididymis sperm assessed as reduction in sperm curvilinear velocity at 10^-12 to 10^-4 M after 1 hr by SYTO staining based microscopic method.
Series [8] has the same target. The series is described as follows: Inhibition of Na+/K+-ATPase alpha4 in Long Evans rat cauda epididymis sperm assessed as reduction in sperm average path velocity at 10^-12 to 10^-4 M after 1 hr by SYTO staining based microscopic method.
For series [9] the target is unchanged. The series is described as follows: Inhibition of Na+/K+-ATPase alpha4 in Long Evans rat cauda epididymis sperm assessed as reduction in sperm average path linearity at 10^-12 to 10^-4 M after 1 hr by SYTO staining based microscopic method.
For series [10] the target is unchanged. The series is described as follows: Inhibition of Na+/K+-ATPase alpha4 in Long Evans rat cauda epididymis sperm assessed as reduction in sperm beat cross frequency at 10^-12 to 10^-4 M after 1 hr by SYTO staining based microscopic method.
Series [11] shares this target. The series is described as follows: Inhibition of Na+/K+-ATPase alpha4 in Long Evans rat cauda epididymis sperm assessed as reduction in sperm motility at 10^-8 M preincubated for 1 hr followed by compound washout measured up to 2 hrs by SYTO staining based microscopic method. An outline of the steps: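 Rat cauda epididymal sperm in modified Tyrode's medium were treated with or without compound. Motility was measured by SYTO 21/CASA before and after three washes in modified Tyrode's medium, at times up to 2 h. Values are mean ± SEM of three determinations.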

The subject of series [12] is MCF7. The series is described as follows: Antiproliferative activity against human MCF7 cells up to 100 uM after 72 hrs by AlamarBlue assay. The settings on record: mcf7, 72 h. Type of series: cell-based.
Series [13] deals with Sodium/potassium-transporting ATPase subunit alpha-4 (Rattus norvegicus) (UniProt Q64541). The series is described as follows: Inhibition of Na+/K+-ATPase alpha4 in Long Evans rat cauda epididymis sperm assessed as reduction in total sperm motility at 10^-12 to 10^-4 M after 1 hr by SYTO staining based microscopic method.
Series [14] has as its target N+/K+ ATPase alpha-4/beta-1 (Rattus norvegicus, UniProt Q64541). The series is described as follows: Inhibition of recombinant rat Na+/K+-ATPase alpha4/beta1 expressed in baculovirus infected insect Sf9 cell membranes using [gamma-32P]ATP as substrate preincubated for 10 mins followed by substrate addition measured after 30 mins in presence of Na+, K+ and Mg2+ by liquid scintillation counting. An outline of the steps: as §1

Series [15] addresses T1, Voltage-gated inwardly rectifying potassium channel KCNH2. The series is described as follows: Displacement of Tracer Red from human ERG expressed in cell membranes by fluorescence polarization assay. An outline of the steps:
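Competitive fluorescence polarization binding assay using membranes from cells stably expressing hERG, measuring displacement of a fluorescently tagged hERG ligand. Test compounds were run at concentrations up to 60 μM.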

T1 sequence (Q12809 whole entry): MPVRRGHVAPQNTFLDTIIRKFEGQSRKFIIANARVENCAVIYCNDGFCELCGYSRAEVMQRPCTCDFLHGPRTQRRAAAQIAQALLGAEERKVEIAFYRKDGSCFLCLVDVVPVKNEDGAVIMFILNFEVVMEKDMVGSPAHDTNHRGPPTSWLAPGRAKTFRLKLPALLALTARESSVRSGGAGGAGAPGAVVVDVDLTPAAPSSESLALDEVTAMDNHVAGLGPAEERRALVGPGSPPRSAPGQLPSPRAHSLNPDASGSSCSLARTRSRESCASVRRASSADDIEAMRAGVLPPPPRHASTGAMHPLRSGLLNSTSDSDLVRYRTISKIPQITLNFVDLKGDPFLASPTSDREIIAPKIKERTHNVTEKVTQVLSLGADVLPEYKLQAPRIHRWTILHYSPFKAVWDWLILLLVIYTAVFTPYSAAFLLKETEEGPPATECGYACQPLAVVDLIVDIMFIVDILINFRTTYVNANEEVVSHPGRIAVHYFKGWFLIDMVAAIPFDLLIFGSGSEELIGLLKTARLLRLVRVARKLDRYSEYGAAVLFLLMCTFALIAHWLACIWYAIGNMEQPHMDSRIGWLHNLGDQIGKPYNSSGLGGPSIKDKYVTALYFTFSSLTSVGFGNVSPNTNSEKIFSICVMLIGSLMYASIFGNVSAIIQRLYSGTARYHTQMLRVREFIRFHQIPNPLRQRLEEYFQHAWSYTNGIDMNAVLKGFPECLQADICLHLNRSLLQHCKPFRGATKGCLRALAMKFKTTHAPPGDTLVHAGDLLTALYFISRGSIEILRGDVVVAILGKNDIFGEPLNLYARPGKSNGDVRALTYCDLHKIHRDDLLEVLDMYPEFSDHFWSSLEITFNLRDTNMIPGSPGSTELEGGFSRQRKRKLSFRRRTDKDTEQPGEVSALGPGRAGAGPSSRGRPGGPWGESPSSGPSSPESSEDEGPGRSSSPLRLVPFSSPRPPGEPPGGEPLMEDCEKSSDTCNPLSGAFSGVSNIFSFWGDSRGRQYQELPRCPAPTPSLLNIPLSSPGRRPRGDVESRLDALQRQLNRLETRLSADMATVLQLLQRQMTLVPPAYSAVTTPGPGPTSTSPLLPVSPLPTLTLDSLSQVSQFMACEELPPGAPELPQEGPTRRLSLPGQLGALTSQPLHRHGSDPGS
Sequence of N+/K+ ATPase alpha-4/beta-1 (Q64541 whole entry, other chains not shown): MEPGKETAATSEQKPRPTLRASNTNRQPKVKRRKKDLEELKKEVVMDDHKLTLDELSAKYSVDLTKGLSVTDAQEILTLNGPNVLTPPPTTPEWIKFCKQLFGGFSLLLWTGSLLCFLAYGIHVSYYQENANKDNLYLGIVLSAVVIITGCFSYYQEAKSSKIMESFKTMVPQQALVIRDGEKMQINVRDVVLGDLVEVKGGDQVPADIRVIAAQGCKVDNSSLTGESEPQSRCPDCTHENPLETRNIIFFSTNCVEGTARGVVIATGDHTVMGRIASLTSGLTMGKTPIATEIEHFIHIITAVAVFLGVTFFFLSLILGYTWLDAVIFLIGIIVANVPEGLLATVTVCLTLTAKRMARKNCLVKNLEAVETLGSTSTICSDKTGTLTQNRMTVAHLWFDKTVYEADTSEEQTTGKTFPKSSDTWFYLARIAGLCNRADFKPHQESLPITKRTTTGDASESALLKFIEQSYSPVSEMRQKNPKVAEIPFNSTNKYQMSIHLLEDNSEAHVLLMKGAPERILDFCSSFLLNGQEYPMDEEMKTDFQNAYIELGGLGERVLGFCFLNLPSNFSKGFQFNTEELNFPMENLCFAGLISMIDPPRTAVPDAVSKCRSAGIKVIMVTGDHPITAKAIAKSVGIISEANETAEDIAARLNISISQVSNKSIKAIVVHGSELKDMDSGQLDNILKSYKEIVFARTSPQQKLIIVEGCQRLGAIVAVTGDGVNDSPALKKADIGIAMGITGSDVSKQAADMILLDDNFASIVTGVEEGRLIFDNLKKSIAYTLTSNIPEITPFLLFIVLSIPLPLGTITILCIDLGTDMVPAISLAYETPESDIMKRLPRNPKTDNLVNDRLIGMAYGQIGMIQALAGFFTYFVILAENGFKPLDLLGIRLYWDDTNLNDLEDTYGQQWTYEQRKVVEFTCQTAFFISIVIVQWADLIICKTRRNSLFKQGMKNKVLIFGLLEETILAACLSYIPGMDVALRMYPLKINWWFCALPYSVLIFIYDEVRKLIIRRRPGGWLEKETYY
Sequence of Sodium/potassium-transporting ATPase subunit alpha-4 (Rattus norvegicus) (Q64541 whole entry): as the sequence (Q64541 whole entry, other chains not shown) above

By IC50 is commonly meant the concentration that inhibits the measured activity by half. With `COCO[C@H]1C[C@H]2OC(C)(C)OC[C@]23[C@@H]2[C@@H](CC[C@]3(O)C1)[C@@]1(OCOC)CC[C@H](CO)[C@@]1(C)C[C@H]2OCOC`, the IC50 is more than 100000 nM in [1], 6600 nM in series [3] and more than 100000 nM in [4]. Besides, the “inhibition (INH)” value in [2] is listed as “Not Active”. Further, the inhibition entry in [5], in series [6], in series [7], in series [8], in series [9] and in series [10] was “Active” in each case. Also, the inhibition result in [11] and in series [13] was “Active” throughout. Moreover, the Activity result in [12] is reported as “Non-Toxic”.
`COCO[C@@H]1[C@H]2OC(C)(C)O[C@H]2[C@H](O[C@H]2C[C@H]3OC(C)(C)OC[C@]34[C@@H]3[C@@H](CC[C@]4(O)C2)[C@@]2(O)CC[C@H](CO)[C@@]2(C)C[C@H]3OCOC)O[C@H]1C`: the IC50 in series [1], in series [3] and in series [4] was more than 100000 nM throughout. In addition, the “inhibition (INH)” value in [2] is reported as “Not Active”. The inhibition entry in [5], in [6], in [7], in [8], in series [9] and in series [10] was “Active” in each case. In addition, the inhibition entry in series [11] and in series [13] was “Active” in each case. For the same molecule, the Activity result in series [12] is “Non-Toxic”.
As to `COCO[C@@H]1[C@H]2OC(C)(C)O[C@H]2[C@H](O[C@H]2C[C@H]3OC(C)(C)OC[C@]34[C@@H]3[C@@H](CC[C@]4(O)C2)[C@@]2(O)CC[C@H](C(O)c4cn(Cc5ccc(F)cc5)nn4)[C@@]2(C)C[C@H]3OCOC)O[C@H]1C` (mixture of isomers), in series [14], the half-inhibitory concentration (IC50) lay within 12 to 70 nM.
Same read-out and setting: the result for `COCO[C@H]1C[C@H]2OC(C)(C)OC[C@]23[C@@H]2[C@@H](CC[C@]3(O)C1)[C@@]1(OCOC)CC[C@H](C(O)C(F)(F)F)[C@@]1(C)C[C@H]2OCOC` (mixture of isomers) reads 5600 to 5900 nM; that for `COCO[C@H]1C[C@H]2OC(C)(C)OC[C@]23[C@@H]2[C@@H](CC[C@]3(O)C1)[C@@]1(OCOC)CC[C@H](c3cn(Cc4ccccc4)nn3)[C@@]1(C)C[C@H]2OCOC`, 5 to 6.9 nM; that for `C#CC(O)[C@H]1CC[C@]2(OCOC)[C@@H]3CC[C@]4(O)C[C@@H](OCOC)C[C@H]5OC(C)(C)OC[C@]54[C@H]3[C@H](OCOC)C[C@]12C` (mixture of isomers), 10 to 60 nM.
On the same count and under the same terms, to `COCO[C@H]1C[C@H]2OC(C)(C)OC[C@]23[C@@H]2[C@@H](CC[C@]3(O)C1)[C@@]1(OCOC)CC[C@H](/C=N/O)[C@@]1(C)C[C@H]2OCOC` belongs 1.4 to 2.9 nM; to `C[C@@H]1O[C@@H](O[C@H]2C[C@H]3OC(C)(C)OC[C@]34[C@H]3[C@H](O)C[C@]5(C)[C@@H](C6=CC(=O)OC6)CC[C@]5(O)[C@@H]3CC[C@]4(O)C2)[C@@H]2OC(C)(C)O[C@@H]2[C@H]1O`, 4 to 4.3 nM.
`C[C@@H]1O[C@@H](O[C@H]2C[C@@H](O)[C@]3(CO)[C@H]4[C@H](O)C[C@]5(C)[C@@H](C6=CC(=O)OC6)CC[C@]5(O)[C@@H]4CC[C@]3(O)C2)[C@H](O)[C@H](O)[C@H]1O` [OUABAIN] registered an IC50 in series [15] of 5800 nM.
Turning to `C[C@]12C[C@@H](O)[C@H]3[C@@H](CC[C@]4(O)C[C@@H](O)C[C@@H](O)[C@]34CO)[C@@]1(O)CC[C@@H]2c1cn(Cc2ccc(Cl)cc2)nn1`, in series [14], the IC50 lay within 32 to 43 nM.
On the same count and under the same terms, to `COc1ccc(-c2cn(C[C@H]3CC[C@]4(O)[C@@H]5CC[C@]6(O)C[C@@H](O)C[C@@H](O)[C@]6(CO)[C@H]5[C@H](O)C[C@]34C)nn2)cc1` belongs 15000 to 39000 nM; to `COCO[C@@H]1[C@H]2OC(C)(C)O[C@H]2[C@H](O[C@H]2C[C@H]3OC(C)(C)OC[C@]34[C@@H]3[C@@H](CC[C@]4(O)C2)[C@@]2(O)CC[C@H](C(O)CO)[C@@]2(C)C[C@H]3OCOC)O[C@H]1C` (mixture of isomers), 2100 to 3700 nM; to `C[C@]12C[C@@H](O)[C@H]3[C@@H](CC[C@]4(O)C[C@@H](O)C[C@@H](O)[C@]34CO)[C@@]1(O)CC[C@@H]2c1cn(Cc2ccc(F)cc2)nn1`, 32 to 49 nM.
As for `COCO[C@@H]1[C@H]2OC(C)(C)O[C@H]2[C@H](O[C@H]2C[C@H]3OC(C)(C)OC[C@]34[C@@H]3[C@@H](CC[C@]4(O)C2)[C@@]2(O)CC[C@H](C#N)[C@@]2(C)C[C@H]3OCOC)O[C@H]1C`, the half-inhibitory concentration (IC50) in series [14] lay in the range of 33 to 62 nM.
Still for that read-out and setting: to `C[C@@H]1O[C@@H](O[C@H]2C[C@@H](O)[C@]3(CO)[C@H]4[C@H](O)C[C@]5(C)[C@@H](C(O)c6cn(Cc7ccc(F)cc7)nn6)CC[C@]5(O)[C@@H]4CC[C@]3(O)C2)[C@H](O)[C@H](O)[C@H]1O` (mixture of isomers) belongs 13 to 44 nM; to `COCO[C@H]1C[C@H]2OC(C)(C)OC[C@]23[C@@H]2[C@@H](CC[C@]3(O)C1)[C@@]1(OCOC)CC[C@H](C#N)[C@@]1(C)C[C@H]2OCOC`, 16000 to 37000 nM.
Still for that read-out and setting: to `C[C@@H]1O[C@@H](O[C@H]2C[C@@H](O)[C@]3(CO)[C@H]4[C@H](O)C[C@]5(C)[C@@H](C(O)c6cn(Cc7ccccc7)nn6)CC[C@]5(O)[C@@H]4CC[C@]3(O)C2)[C@H](O)[C@H](O)[C@H]1O` (mixture of isomers) belongs 1200 to 1500 nM; to `COCO[C@H]1C[C@H]2OC(C)(C)OC[C@]23[C@@H]2[C@@H](CC[C@]3(O)C1)[C@@]1(OCOC)CC[C@H](C(=O)O)[C@@]1(C)C[C@H]2OCOC`, 39 to 77 nM; to `COCO[C@@H]1[C@H]2OC(C)(C)O[C@H]2[C@H](O[C@H]2C[C@H]3OC(C)(C)OC[C@]34[C@@H]3[C@@H](CC[C@]4(O)C2)[C@@]2(O)CC[C@H](C=O)[C@@]2(C)C[C@H]3OCOC)O[C@H]1C`, 4.9 to 7.1 nM.
